# HUVEC prolif 384 = inhibitors of HUVEC proliferation, primary screen, cell-based, 384-well | CellTiter-Glo luminescence, 72 h; stronger effect = lower value | viability, % at 10 µM (by protocol) | hit rate 1.1% among 86,000 | AID 648, 2007;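 active = viability at or below 30%; inactive = viability above 30%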
# ERb SRC1 inh = inhibitors of ERβ-SRC1 coactivator interaction, primary screen, biochemical, TR-FRET, ERβ LBD, SRC-1 peptide; TR-FRET ER-beta LBD / SRC1-Cy5 peptide binding; receptor agonist-loaded with 1 µM estradiol; inhibition, % at 25.6 µM; hit rate 1.3% among 86,000; AID 633, 2007;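 active = compounds whose percent inhibition of the receptor-coactivator binding signal exceeds about 50% in the single-dose screen, limit read from the data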
# Target sequence (Q92731 whole entry, looked up, the tested form may be a part): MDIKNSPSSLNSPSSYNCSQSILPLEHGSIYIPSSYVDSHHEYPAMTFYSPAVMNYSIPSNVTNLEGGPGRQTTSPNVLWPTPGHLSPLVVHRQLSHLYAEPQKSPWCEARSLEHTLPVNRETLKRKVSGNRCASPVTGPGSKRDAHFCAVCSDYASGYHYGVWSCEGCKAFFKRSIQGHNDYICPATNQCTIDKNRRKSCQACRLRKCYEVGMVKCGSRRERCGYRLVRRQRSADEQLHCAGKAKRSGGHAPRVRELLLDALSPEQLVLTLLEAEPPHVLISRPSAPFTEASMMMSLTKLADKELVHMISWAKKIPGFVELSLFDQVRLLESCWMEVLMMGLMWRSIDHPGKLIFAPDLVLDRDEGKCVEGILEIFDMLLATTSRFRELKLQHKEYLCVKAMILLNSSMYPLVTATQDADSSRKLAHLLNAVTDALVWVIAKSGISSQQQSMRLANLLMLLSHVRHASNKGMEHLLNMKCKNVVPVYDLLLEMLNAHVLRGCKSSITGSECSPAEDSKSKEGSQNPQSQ
# ERa SRC1 inh = ERα–SRC-1 coactivator interaction inhibitors, primary screen, biochemical, TR-FRET, ERα LBD, estradiol-bound; Estrogen receptor (Homo sapiens), P03372; TR-FRET ER-alpha LBD / SRC-1 peptide; inhibition, % at 25.6 µM; hit rate 1.7% among 86,000; in the data active = inhibition above about 50%
# ERa coact pot = enhancers of ERα–SRC-1 coactivator binding, primary screen, biochemical, TR-FRET, ERα LBD, low estradiol | Estrogen receptor (Homo sapiens), P03372 | TR-FRET ERalpha-LBD/SRC-Cy5 coactivator binding, 2 h; 100 = basal binding, no effect | coactivator binding (% of control), % at 25.6 µM | hit rate 1.3% among 86,000 | AID 639, 2007; in the data active = activity above about 200%;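 note: binding measured in presence of low estradiol as agonist stimulus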
# Lung fibro prol = antiproliferative effect on LL 47 fibroblasts – human, LL 47 cells, CellTiter-Glo luminescence, primary screen; hit rate 1.1% among 85,000; viability, % at 10 µM; LL 47 human lung fibroblast viability, ATP luminescence; stronger effect = lower value; AID 719, 2007;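 active = viability at or below 50% in the single dose screen; inactive = viability above 50%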;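 note: compound exposure lasted 72 h before the ATP readout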
#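 Signal: luminescent ATP detection, CellTiter-Glo; assay system: LL 47 human lung fibroblasts; input: 1,150 cells/well; incubation: overnight cell rest, 72 h compound treatment at 37 °C; measure: % viability versus median cells-only luminescence; medium: IMEM growth medium with 15% fetal bovine serum; dosing: compound addition at 0.1% DMSO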
# H69AR inhibit = proliferation blockers of H69AR lung cancer cells, primary screen, cell-based, human, 86K library; H69AR lung tumor viability, ATP luminescence, 72 h; stronger effect = lower value; viability, % at 10 µM; hit rate 6% among 85,000; AID 598, 2007;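 active = viability at or below 40%; inactive = viability above 40%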;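 note: multidrug resistant small cell line overexpressing MRP-1 efflux transporter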
# A number is an active result; n = inactive; x = no result given; [ ] = dose if it differs, or a comment. Hits are enriched below; roughly 9.2% of the tested compounds scored in any of these assays.
SMILES,HUVEC prolif 384,ERb SRC1 inh,ERa SRC1 inh,ERa coact pot,Lung fibro prol,H69AR inhibit
C=CCNc1nc(NCc2ccccc2)c(C#N)c2c1CN(C)CC2,11,n,n,n,n,29
Cc1nn(-c2ccccc2)c(Cl)c1C(=O)Nc1nnc(C2CCCC2)s1,n,n,n,n,n,n
CCOc1ccccc1C(=O)N1CCN(c2cccc(Cl)c2)CC1,n,n,n,n,n,31
Cc1cc(OCC(=O)Nc2ccc3oc(-c4ccncc4)nc3c2)ccc1Cl,n,n,n,204[fluorescence artefact?],n,n
Cc1nn(C)c(C)c1N=Cc1c(O)ccc2ccccc12,n,67.6[fluorescence artefact?],n,n,n,n
COc1cccc(-c2nnc(SCC(=O)Nc3ccc4c(c3)OCCO4)n2Cc2ccco2)c1,n,n,n,n,n,n
Cc1sc2ncnc(Sc3nnnn3-c3ccccc3)c2c1C,26,n,n,202[fluorescence artefact?],10,0.9
Cc1nc(N)sc1-c1csc(Nc2ccccc2)n1,n,n,n,n,n,n
CC1(C)CC(=O)c2sc(N3CCCCC3)nc2C1,n,n,n,n,x,n
COc1ccc(C2SCC(C(=O)NCc3ccc(F)cc3)N2C(C)=O)cc1 (configuration not stated),n,n,n,513[fluorescence artefact?],n,n
COc1ccc(-c2nnc3sc(-c4ccccn4)nn23)cc1,n,n,n,n,n,n
CCOc1cc(CNC(=O)CN2C(=O)c3ccccc3S2(=O)=O)ccc1OC,n,n,n,n,n,n
COc1cccc(C2=CC(c3ccc(OC)c(OC)c3OC)n3nnnc3N2)c1 (configuration not stated),n,n,n,n,n,7.6
COc1cccc(C(=O)CN2C(=O)C(C)(C)Oc3ccc(C(=O)N4CCCCCC4)cc32)c1,n,n,n,n,n,n
CC(C)(C)c1nnc2sc(SC/C(O)=C(\C#N)c3nc4ccccc4[nH]3)nn2c1=O,n,62,69[fluorescence artefact?],n,n,n
Cc1ccccc1NC(=O)N(CCc1nc2ccccc2[nH]1)Cc1ccccc1,n,n,n,n,n,16.5
COc1ccc(CC(=O)Nc2ccc(-c3nc4cc(C)ccc4o3)c(O)c2)cc1OC,n,53[fluorescence artefact?],90[fluorescence artefact?],n,40,n
COCc1ccc2oc(C(=O)O)cc2c1,n,n,n,n,n,x
Cn1nc(-c2ccc(C(=O)Nc3cccnc3)cc2)c2ccccc2c1=O,n,n,n,n,n,n
CCOc1cccc2cc(C(=O)Nc3cc(C)on3)c(=O)oc12,n,n,n,468.1[fluorescence artefact?],n,n
CCCS(=O)(=O)N1CCN(S(=O)(=O)c2ccccc2)CC1,n,n,n,n,n,n
CCOC(=O)Cn1cnc2sc3c(c2c1=O)CCC3,n,70,64[fluorescence artefact?],n,n,n
O=C(NCC1CCCO1)C(c1cccs1)N(Cc1cccs1)C(=O)Cn1nnc(-c2cccs2)n1 (configuration not stated),n,n,n,n,n,n
Cn1c(-c2ccc3c(c2)OCO3)cnc1NCc1cccc(Cl)c1,n,n,n,n,n,33.0
CC1(C)CC(=O)c2cc(OCC(=O)NCCN3CCOCC3)ccc2O1,n,n,n,n,n,n
SMILES,HUVEC prolif 384,ERb SRC1 inh,ERa SRC1 inh,ERa coact pot,Lung fibro prol,H69AR inhibit
COc1ccccc1N1CCN(C(=O)c2oc3cc(C)cc(C)c3c2C)CC1,n,n,n,n,n,23
CCCCn1c(SCC(=O)N2c3ccccc3CCc3ccccc32)nc2c1c(=O)n(C)c(=O)n2C,n,n,n,n,n,n
O=C(Nc1nc(-c2cc3ccccc3oc2=O)cs1)c1ccc(Br)o1,n,n,n,224[fluorescence artefact?],n,n
COC(=O)c1ccc(/C(O)=C(\C#N)c2nc3ccccc3s2)cc1,n,n,n,n,n,32
COc1ccc(CCN2C(=O)C3C4C=CC(C4)C3C2=O)cc1OC (configuration not stated),n,n,n,n,n,n
CC1CC(C)(C)Nc2ccc(OC(=O)c3ccco3)cc21 (configuration not stated),5.7,n,n,n,1.7,1.1
Cc1cccc(N(CC(=O)N2CCCC2)S(=O)(=O)c2ccccc2)c1,n,n,n,n,n,n
CC(NC(=O)CSc1nnc(-c2cccc(S(=O)(=O)N3CCCCC3)c2)o1)C12CC3CC(CC(C3)C1)C2 (configuration not stated),n,n,n,n,n,n
CCCNC(=S)N1CCC(NC(=O)C2CCCCC2)CC1,n,n,n,n,n,n
CCCS(=O)(=O)N1CCC(C(=O)NCCN2CCCC2)CC1,n,81.5[fluorescence artefact?],n,n,n,n
O=c1cnn(-c2ccccc2)c(-c2ccccc2)c1,n,n,n,n,n,25
Cc1ccc(C2C=C(c3ccccc3OC(F)F)Nc3ncnn32)cc1 (configuration not stated),n,n,n,n,x,n
Cc1ccc(COn2c(-c3ccc(Cl)cc3Cl)nc3ncccc32)cc1,n,n,n,n,n,39
O=C(NCCCn1ccnc1)c1ccc(Cl)c(S(=O)(=O)N2CCOCC2)c1,n,n,n,n,n,n
CCN1C(=O)CC(C(=O)NC)SC1=Nc1cc(Cl)c(O)c(Cl)c1 (configuration not stated),n,50.2[fluorescence artefact?],n,n,n,n
COCCCNC(=O)c1sc2ncnc(N3CCc4ccccc4C3)c2c1C,n,n,n,n,n,28
CSc1ccccc1NC(=O)c1noc2c1CCC2,n,86.3,91.7[fluorescence artefact?],n,n,n
CCc1ccc(OCC(=O)Nc2ccc(S(=O)(=O)N3CCCC3)cc2)c(Br)c1,n,n,n,n,n,29.6
Nc1[nH]nc2nc(NCc3ccccc3)c3c(c12)CCN(Cc1ccccc1)C3,n,n,n,n,n,n
CC(C)c1cc(NCC2CCCO2)n2c(nc3ccccc32)c1C#N (configuration not stated),n,n,n,n,n,9.7
Cc1cc(NC(=O)COc2cccc3cccnc23)no1,n,50.3[fluorescence artefact?],64.3[fluorescence artefact?],n,n,n
Cc1ccc(Nc2nc(Nc3ccc(C)cc3)nc(SC3=NCCS3)n2)cc1,n,n,n,n,n,10.6

# High-throughput results deposited in PubChem by several laboratories.
